Active and inactive are the calls of the source. The calls are words filed in the database; no cut-off is given here.
Experiments:
[1] = Inhibition of Haemophilus influenzae TrmD using S-[methyl-3H] adenosyl-L-methionine as substrate assessed as leucine-tRNA methylation after 1 hr by scintillation proximity assay
Summary of the method: (§1)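 Radiometric SPA: TrmD in 50 mM HEPES pH 7.5 with 5 mM MgCl2 (E. coli and K. pneumoniae 10 nM, S. aureus 10 nM, P. aeruginosa 5 nM, H. influenzae 4 nM in enzyme reagent), mixed 1:1 with a reagent of 0.05 μM [3H]SAM, 2 μM unlabelled SAM and 2 μM synthetic E. coli leucine-tRNA. Compounds are 2-fold serial DMSO dilutions. Incubation is 1 h at room temperature.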

[2] = Inhibition of Staphylococcus aureus TrmD using S-[methyl-3H] adenosyl-L-methionine as substrate assessed as leucine-tRNA methylation after 1 hr by scintillation proximity assay; summary of the method: as §1
[3] = Inhibition of Escherichia coli TrmD using S-[methyl-3H] adenosyl-L-methionine as substrate assessed as leucine-tRNA methylation after 1 hr by scintillation proximity assay; summary of the method: as §1
[4] = Selectivity ratio for Escherichia coli TrmD over human SET7/9
[5] = target: Protein arginine N-methyltransferase 1 (Homo sapiens) (UniProt Q99873); assay: Inhibition of human PRMT1 at 20 uM relative to control
Protein arginine N-methyltransferase 1 (Homo sapiens), sequence (Q99873 whole entry, looked up): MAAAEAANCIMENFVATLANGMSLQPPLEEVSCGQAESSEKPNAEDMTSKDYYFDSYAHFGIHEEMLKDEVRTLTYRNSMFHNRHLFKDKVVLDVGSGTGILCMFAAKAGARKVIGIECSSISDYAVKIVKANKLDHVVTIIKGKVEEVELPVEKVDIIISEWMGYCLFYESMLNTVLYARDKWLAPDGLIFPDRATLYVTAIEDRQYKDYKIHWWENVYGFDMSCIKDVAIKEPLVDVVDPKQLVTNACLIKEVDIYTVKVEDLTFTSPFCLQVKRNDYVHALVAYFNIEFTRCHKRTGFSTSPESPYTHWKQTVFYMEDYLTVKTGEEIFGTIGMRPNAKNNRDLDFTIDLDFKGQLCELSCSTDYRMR

[6] = Selectivity ratio for Escherichia coli TrmD over human PRMT1
[7] = target: T1, Histone-lysine N-methyltransferase SETD7 (Homo sapiens) (UniProt Q8WTS6); assay: Inhibition of human SET7/9 at 20 uM relative to control
T1 sequence (whole entry): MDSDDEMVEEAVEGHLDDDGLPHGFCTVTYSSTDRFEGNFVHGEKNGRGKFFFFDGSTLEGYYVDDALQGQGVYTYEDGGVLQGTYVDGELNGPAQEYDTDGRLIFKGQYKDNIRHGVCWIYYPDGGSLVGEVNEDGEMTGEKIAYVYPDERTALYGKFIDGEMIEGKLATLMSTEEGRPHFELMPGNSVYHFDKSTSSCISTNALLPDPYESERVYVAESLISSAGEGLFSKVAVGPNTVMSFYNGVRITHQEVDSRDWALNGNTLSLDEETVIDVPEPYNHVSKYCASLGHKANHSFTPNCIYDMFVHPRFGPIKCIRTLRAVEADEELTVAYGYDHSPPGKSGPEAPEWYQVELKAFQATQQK

[8] = Aqueous solubility of the compound; assay type: physicochemical; details: buffer
[9] = Selectivity ratio of IC50 for Escherichia coli TrmD to IC50 for Pseudomonas aeruginosa TrmD
[10] = Inhibition of Acinetobacter baumannii TrmD using S-[methyl-3H] adenosyl-L-methionine as substrate assessed as leucine-tRNA methylation after 1 hr by scintillation proximity assay
Klebsiella pneumoniae = assay: Inhibition of Klebsiella pneumoniae TrmD using S-[methyl-3H] adenosyl-L-methionine as substrate assessed as leucine-tRNA methylation after 1 hr by scintillation proximity assay; summary of the method: as §1
[11] = Dissociation constant, pKa of the compound; assay type: physicochemical
[12] = Inhibition of Pseudomonas aeruginosa TrmD using S-[methyl-3H] adenosyl-L-methionine as substrate assessed as leucine-tRNA methylation after 1 hr by scintillation proximity assay; summary of the method: as §1
[13] = Selectivity ratio of IC50 for Staphylococcus aureus TrmD to IC50 for Escherichia coli TrmD
[14] = target: T1, Histone-lysine N-methyltransferase SETD7 (Homo sapiens); assay: Inhibition of human SET7/9

Row | Compound | IC50 [1] | IC50 [2] | IC50 [3] | further results
1 | c1ccc2[nH]c(-c3cnco3)cc2c1 |  |  |  | solubility [8]: > 500 µM
2 | O=c1[nH]cnc2[nH]cc(-c3ccccc3)c12 | 17 µM | 2.3 µM | 98 µM | 
3 | Cc1cccc2nc[nH]c(=O)c12 |  |  |  | solubility [8]: > 500 µM
4 | Oc1ncnc2scc(-c3ccccc3)c12 | 4.7 µM | 11 µM | 17 µM | 
5 | O=C(NCc1ccccn1)c1csc2nc[nH]c(=O)c12 | 8 µM | > 200 µM | 139 µM | 
6 | Nc1ncnc2c1ncn2[C@@H]1O[C@H](C[C@@H](N)CC[C@H](N)C(=O)O)[C@@H](O)[C@H]1O [SINEFUNGIN] | 1.9 µM | 160 µM | 11 µM | inhibition [14]: Active
7 | O=c1[nH]cnc2[nH]nc(-c3ccccc3)c12 | 30 µM | 1.4 µM | > 200 µM | 
8 | O=C1CN(Cc2ccc(CNC(=O)c3csc4nc[nH]c(=O)c34)cc2)CCN1 | 9.3 µM | 22 µM | 2.8 µM | 
9 | O=c1[nH]cnc2scc(C3CCNC3)c12 (configuration not stated) | > 200 µM | > 200 µM | > 200 µM | 
10 | O=C(NCc1ccccc1)c1csc2nc[nH]c(=O)c12 | 2.6 µM | 64 µM | 6.5 µM | 
11 | Cc1[nH]c2c(=O)n(C3CCNCC3)ccc2c1Cl |  |  |  | solubility [8]: > 500 µM
12 | NC(=O)c1ccc(CNC(=O)c2csc3nc[nH]c(=O)c23)cc1 | 7.1 µM | 25 µM | 4.7 µM | 
13 | CN(Cc1ccccc1)C(=O)c1csc2nc[nH]c(=O)c12 | > 200 µM | > 200 µM | > 200 µM | 
14 | O=C(NCc1ccc(CO)cc1)c1csc2nc[nH]c(=O)c12 | 10 µM | 38 µM | 5.9 µM | 
15 | O=c1[nH]cnc2sccc12 | 144 µM | 1340 µM | 120 µM | 
16 | CC(=O)N1CCC(c2csc3nc[nH]c(=O)c23)C1 (configuration not stated) | > 200 µM | > 200 µM | > 200 µM | 
17 | O=C(NCc1ccncc1)c1csc2nc[nH]c(=O)c12 | 8.2 µM | 72 µM | 19 µM | 
18 | C[C@@H](NC(=O)c1csc2nc[nH]c(=O)c12)c1ccccc1 | 49 µM | > 200 µM | 123 µM | 
19 | O=c1[nH]cnc2ccc(-c3ccccc3)cc12 | 11 µM | > 200 µM |  | 
20 | O=c1[nH]cnc2scc(C3CCCC3)c12 | 16 µM | 21 µM | 52 µM | 
21 | COc1ccc(-c2n[nH]c(N)n2)cc1 |  |  |  | solubility [8]: > 500 µM
22 | O=C(NCc1cccnc1)c1csc2nc[nH]c(=O)c12 | 3.6 µM | 73 µM | 11 µM | 
23 | C[C@H](NC(=O)c1csc2nc[nH]c(=O)c12)c1ccccc1 | > 200 µM | > 200 µM | > 200 µM | 
24 | O=C(NCc1ccc(-c2ccccc2)cc1)c1csc2nc[nH]c(=O)c12 | 64 µM | 105 µM | 33 µM | 

More lines, in order of falling IC50 [1], values ahead:

Row | IC50 [1] | IC50 [2] | IC50 [3] | Compound | further results
25 | 1.8 µM | 12 µM | 4.9 µM | NCC1CCC(CNC(=O)c2csc3nc[nH]c(=O)c23)CC1 (configuration not stated) | 
26 | 1.7 µM | 12 µM | 1.3 µM | COCCNCc1ccc(CNC(=O)c2csc3nc[nH]c(=O)c23)cc1 | 
27 | 1.7 µM | 62 µM | 6.9 µM | Cc1ccc(-c2csc3ncnc(O)c23)cc1 | 
28 | 1.6 µM | 14 µM | 0.47 µM | O=C(NCc1ccc(CN2CCN(CCO)CC2)cc1)c1csc2nc[nH]c(=O)c12 | 
29 | 1.6 µM | 7.6 µM | 0.89 µM | O=C(NCc1ccc(CN2CCNCC2)cc1)c1csc2nc[nH]c(=O)c12 | Selectivity ratio [4]: 50; inhibition [5]: < 10%; Selectivity ratio [6]: 50; inhibition [7]: < 10%
30 | 1.5 µM | 8.2 µM | 0.52 µM | O=C(NCc1ccc(CNCc2ncc[nH]2)cc1)c1csc2nc[nH]c(=O)c12 | Ratio IC50 [9]: 10; Selectivity ratio [4]: 50; inhibition [5]: < 10%; IC50 [10]: 0.23 µM; Selectivity ratio [6]: 50; inhibition [7]: < 10%; IC50 (Klebsiella pneumoniae): 0.31 µM; pKa [11]: 6.5; IC50 [12]: 0.067 µM; Ratio IC50 [13]: 5
31 | 1.3 µM | 7.3 µM | 0.44 µM | O=C(NCc1ccc(CN2CCC(O)CC2)cc1)c1csc2nc[nH]c(=O)c12 | Selectivity ratio [4]: 50; inhibition [5]: < 10%; Selectivity ratio [6]: 50; inhibition [7]: < 10%
32 | 1.2 µM | 1.8 µM | 0.89 µM | O=C(NCc1ccc(CNCCO)cc1)c1csc2nc[nH]c(=O)c12 | 
33 | 1.2 µM | 27 µM | 1.8 µM | CN(C)Cc1ccc(CNC(=O)c2csc3nc[nH]c(=O)c23)cc1 | 
34 | 1.1 µM | 4.7 µM | 0.67 µM | O=C(NCc1ccc(CN2CCCC2)cc1)c1csc2nc[nH]c(=O)c12 | 
35 | 1.1 µM | 5.5 µM | 0.9 µM | N=C(N)c1ccc(CNC(=O)c2csc3nc[nH]c(=O)c23)cc1 | 
36 | 1.1 µM | 6.7 µM | 4.8 µM | O=c1[nH]cnc2onc(-c3ccccc3)c12 | solubility [8]: > 500 µM
37 | 1 µM | 6.6 µM | 1 µM | CCCNCc1ccc(CNC(=O)c2csc3nc[nH]c(=O)c23)cc1 | 
38 | 0.67 µM | 34 µM | 2.1 µM | Cn1cc(-c2csc3nc[nH]c(=O)c23)cn1 | 
39 | 0.66 µM | 5.2 µM | 0.33 µM | NC1CCCN(Cc2ccc(CNC(=O)c3csc4nc[nH]c(=O)c34)cc2)C1 (configuration not stated) | Selectivity ratio [4]: 50; inhibition [5]: < 10%; Selectivity ratio [6]: 50; inhibition [7]: < 10%
40 | 0.6 µM | 6.3 µM | 0.4 µM | O=C(NCc1ccc(CN2CC[C@H](O)C2)cc1)c1csc2nc[nH]c(=O)c12 | Ratio IC50 [9]: 10; IC50 [10]: 0.63 µM; IC50 (Klebsiella pneumoniae): 0.63 µM; IC50 [12]: 0.12 µM; Ratio IC50 [13]: 5
41 | 0.56 µM | 4.3 µM | 0.91 µM | NCc1ccc(CNC(=O)c2csc3nc[nH]c(=O)c23)cc1 | Ratio IC50 [9]: 10; Selectivity ratio [4]: 50; inhibition [5]: < 10%; IC50 [10]: 0.61 µM; Selectivity ratio [6]: 50; inhibition [7]: < 10%; IC50 (Klebsiella pneumoniae): 0.83 µM; pKa [11]: 14.4; IC50 [12]: 0.098 µM; Ratio IC50 [13]: 5
42 | 0.49 µM | 2.9 µM | 0.19 µM | N=C(NCc1ccc(CNC(=O)c2csc3nc[nH]c(=O)c23)cc1)NC1CC1 | Selectivity ratio [4]: 50; inhibition [5]: < 10%; Selectivity ratio [6]: 50; inhibition [7]: < 10%
43 | 0.44 µM | 2.7 µM | 0.4 µM | NCCN1CCN(Cc2ccc(CNC(=O)c3csc4nc[nH]c(=O)c34)cc2)CC1 | Selectivity ratio [4]: 50; inhibition [5]: < 10%; Selectivity ratio [6]: 50; inhibition [7]: < 10%
44 | 0.42 µM | 2.7 µM | 0.29 µM | O=C(NCc1ccc(CN2CC[C@@H](O)C2)cc1)c1csc2nc[nH]c(=O)c12 | Ratio IC50 [9]: 10; IC50 [10]: 0.24 µM; IC50 (Klebsiella pneumoniae): 0.51 µM; IC50 [12]: 0.063 µM; Ratio IC50 [13]: 5
45 | 0.33 µM | 7.4 µM | 0.44 µM | NCCNCc1ccc(CNC(=O)c2csc3nc[nH]c(=O)c23)cc1 | Ratio IC50 [9]: 10; Selectivity ratio [4]: 50; inhibition [5]: < 10%; IC50 [10]: 0.74 µM; Selectivity ratio [6]: 50; inhibition [7]: < 10%; IC50 (Klebsiella pneumoniae): 0.61 µM; IC50 [12]: 0.044 µM; Ratio IC50 [13]: 5
46 | 0.33 µM | 1.8 µM | 0.33 µM | NC1CN(Cc2ccc(CNC(=O)c3csc4nc[nH]c(=O)c34)cc2)C1 | Ratio IC50 [9]: 10; IC50 [10]: 1.3 µM; IC50 (Klebsiella pneumoniae): 1.3 µM; IC50 [12]: 0.25 µM; Ratio IC50 [13]: 5
47 | 0.33 µM | 1.2 µM | 0.18 µM | NC1CCN(Cc2ccc(CNC(=O)c3csc4nc[nH]c(=O)c34)cc2)CC1 | Ratio IC50 [9]: 10; Selectivity ratio [4]: 50; inhibition [5]: < 10%; IC50 [10]: 0.58 µM; Selectivity ratio [6]: 50; inhibition [7]: < 10%; IC50 (Klebsiella pneumoniae): 0.35 µM; IC50 [12]: < 0.039 µM; Ratio IC50 [13]: 5

From ChEMBL document CHEMBL2429843 (J Med Chem, 2013)
